Laboratory results taken from ChEMBL document CHEMBL1121486, “Synthesis of nitrosourea derivatives of pyridine and piperidine as potential anticancer agents” (1980).
Where “and” joins values, the source holds several entries; their conditions need not be identical. Equal values may be shown once.

What was measured:
[1] = tested on: Lewis lung carcinoma cell line; assay: Effect of compound on Lewis Lung carcinoma after single dose injected intraperitoneally on day 1 recorded as percentage of cured animals at OD of 64 mg/kg; conditions: Mus musculus, route intraperitoneal
P388 [2] = assay: Compound tested for toxicity against mouse P388 cell (Intraperitoneally implanted) after single ip injection on day 1 at optimal dose (OD) of 100 mg/kg on the 5th day after the injection of the compound; (6/6); assay type: functional; conditions: route intraperitoneal
Mus musculus [3] = assay: Compound tested for the effect on total white blood cell count and reported as percentage change from control on day 3 at 106 mg/kg (ip); assay type: functional
Summary of the method: (§1)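 Total white blood cell count in mice. Treatment was intraperitoneal at the listed mg/kg doses, 10 mice per group. Counts were taken on days 3, 5 and 7 and expressed as % change from control, with the control being each group's predose value. Significance was taken at p ≤ 0.05.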

Mus musculus [4] = assay: Compound tested for the effect on total white blood cell count and reported as percentage change from control on day 5 at 106 mg/kg (ip); assay type: functional
Summary of the method: as §1

L1210 [5] = assay: Compound tested for toxicity against mouse leukemia L1210 tumor (Intraperitoneally implanted) after single ip injection on day 1 at optimal dose (OD) of 100 mg/kg on the 5th day after the injection of the compound; (6/6); assay type: functional; conditions: route intraperitoneal
Mus musculus [6] = assay: Compound tested for the effect on total white blood cell count and reported as percentage change from control on day 3 at 26.5 mg/kg (ip); assay type: functional
Summary of the method: as §1

L1210 [7] = assay: Compound tested for activity against mouse leukemia L1210 tumor (Intracerebrally implanted) after single ip injection on day 1 at optimal dose of 100 mg/kg (Dose range 200-12.5); assay type: functional; conditions: route intraperitoneal
P388 [8] = assay: Compound tested for activity against mouse leukemia L1210 tumor (Intraperitoneally implanted) after single ip injection on day 1 at optimal dose of 100 mg/kg (Dose range 200-6.25); assay type: functional; conditions: route intraperitoneal
Summary of the method: (§2)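 L1210 leukaemia implanted intraperitoneally in mice. Compound given over a dose range (mg/kg); optimum dose selected. Survivors for toxicity recorded day 5 post-injection. Measures: T – C body weight difference (g), % T/C, and cures, defined as 30-day survivors.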

L1210 [9] = assay: Compound tested for activity against mouse leukemia L1210 tumor (Intraperitoneally implanted) after single ip injection on day 1 at optimal dose of 100 mg/kg (Dose range 200-12.5); assay type: functional; conditions: route intraperitoneal
Summary of the method: as §2

3EM 37 [10] = assay: Compound tested for activity against 3EM 37 mouse ependymoblastoma after single ip injection on day 1 at optimal dose of 100 mg/kg (Dose range 200-12.5); assay type: functional; conditions: route intraperitoneal
P388 [11] = assay: Effect of compound on P388 cell after single ip injection on day 1 recorded as animal weight difference of the treated and the control (T-C) at OD of 100 mg/kg; assay type: functional, Mus musculus; conditions: route intraperitoneal
Summary of the method: (§3)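 Mice bore intraperitoneally implanted P-388 leukaemia and were dosed across a mg/kg range, with an optimum dose picked. Toxicity survivors were scored on day 5 after injection. Outcomes were T – C animal weight difference (g) and % T/C. A cure was a 30-day survivor.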

Mus musculus [12] = assay: Compound tested for the effect on total white blood cell count and reported as percentage change from control on day 7 at 106 mg/kg (ip); assay type: functional
Summary of the method: as §1

3EM 37 [13] = assay: Effect of compound on 3EM 37 mouse ependymoblastoma after single ip injection on day 1 recorded as percentage of cured animals at OD of 100 mg/kg; assay type: functional; conditions: route intraperitoneal
3EM 37 [14] = assay: Compound tested for toxicity against 3EM 37 Mouse Ependymoblastoma after single ip injection on day 1 at optimal dose (OD) of 100 mg/kg on the 5th day after the injection of the compound; (10/10); assay type: functional; conditions: route intraperitoneal
3EM 37 [15] = assay: Effect of compound on 3EM 37 mouse ependymoblastoma after single ip injection on day 1 recorded as animal weight difference of the treated and the control (T-C) at OD of 100 mg/kg; assay type: functional; conditions: route intraperitoneal
Mus musculus [16] = assay: Compound tested for the effect on total white blood cell count and reported as percentage change from control on day 3 at 13.25 mg/kg (ip); assay type: functional
Summary of the method: as §1

L1210 [17] = assay: The effect of compound on mouse leukemia L1210 tumor (Intraperitoneally implanted)after single dose injected intraperitoneally on day 1 […] at OD of 100 mg/kg; assay type: functional; conditions: route intraperitoneal
[18] = tested on: Lewis lung carcinoma cell line; assay: Compound tested for activity against Lewis lung carcinoma after single ip injection on day 1 at optimal dose of 64 mg/kg (Dose range 64-2); conditions: route intraperitoneal
[19] = tested on: Lewis lung carcinoma cell line; assay: Effect of compound on Lewis Lung carcinoma after single dose injected intraperitoneally on day 1 recorded as animal weight difference of the treated and the control (T-C) at OD of 64 mg/kg; assay type: functional, Mus musculus; conditions: route intraperitoneal
Mus musculus [20] = assay: Compound tested for the effect on total white blood cell count and reported as percentage change from control on day 5 at 13.25 mg/kg (ip); assay type: functional
Summary of the method: as §1

L1210 [21] = assay: Compound tested for toxicity against mouse leukemia L1210 tumor (Intracerebrally implanted) after single ip injection on day 1 at optimal dose (OD) of 100 mg/kg on the 5th day after the injection of the compound; (6/6); assay type: functional; conditions: route intraperitoneal
Mus musculus [22] = assay: Compound tested for the effect on total white blood cell count and reported as percentage change from control on day 3 at 53 mg/kg (ip); assay type: functional
Summary of the method: as §1

Mus musculus [23] = assay: Compound tested for the effect on total white blood cell count and reported as percentage change from control on day 7 at 13.25 mg/kg (ip); assay type: functional
Summary of the method: as §1

P388 [24] = assay: The effect of compound on P388 cell after single dose injected intraperitoneally on day 1 […] at OD of 100 mg/kg; assay type: functional, Mus musculus; conditions: route intraperitoneal
Summary of the method: as §3

Mus musculus [25] = assay: Compound tested for the effect on total white blood cell count and reported as percentage change from control on day 5 at 53 mg/kg (ip); assay type: functional
Summary of the method: as §1

Mus musculus [26] = assay: Compound tested for the effect on total white blood cell count and reported as percentage change from control on day 7 at 53 mg/kg (ip); assay type: functional
Summary of the method: as §1

3EM 37 [27] = assay: Compound tested for toxicity against 3EM 37 mouse ependymoblastoma after single ip injection on day 1 at optimal dose (OD) of 100 mg/kg on the 5th day after the injection of the compound; (10/10); conditions: route intraperitoneal
Mus musculus [28] = assay: Compound tested for the effect on total white blood cell count and reported as percentage change from control on day 7 at 75 mg/kg (ip); assay type: functional
Summary of the method: as §1

Mus musculus [29] = assay: Compound tested for the effect on total white blood cell count and reported as percentage change from control on day 5 at 18.75 mg/kg (ip); assay type: functional
Summary of the method: as §1

[30] = tested on: Lewis lung carcinoma cell line; assay: Effect of compound on Lewis Lung carcinoma after single dose injected intraperitoneally on day 1 recorded as percentage of cured animals at OD of 64 mg/kg; conditions: Mus musculus, route intraperitoneal; remark: listed apart in the source
L1210 [31] = assay: Compound tested for activity against mouse leukemia L1210 tumor (Intraperitoneally implanted) after single ip injection on day 1 at optimal dose of 100 mg/kg (Dose range 100-6.25); assay type: functional; conditions: route intraperitoneal
Summary of the method: as §2

Mus musculus [32] = assay: Compound tested for the effect on total white blood cell count and reported as percentage change from control on day 5 at 75 mg/kg (ip); assay type: functional
Summary of the method: as §1

[33] = tested on: Lewis lung carcinoma cell line; assay: Effect of compound on Lewis Lung carcinoma after single ip injection on day 1 recorded as animal weight difference of the treated and the control (T-C) at OD of 64-2 mg/kg; assay type: functional, Mus musculus
Mus musculus [34] = assay: Compound tested for the effect on total white blood cell count and reported as percentage change from control on day 3 at 18.75 mg/kg (ip); assay type: functional
Summary of the method: as §1

[35] = tested on: 3EM 37 ependymoblastoma (Mus musculus); assay: Compound tested for activity against 3EM 37 mouse ependymoblastoma after single ip injection on day 1 at optimal dose of 100 mg/kg (Dose range 200-12.5); conditions: route intraperitoneal
Mus musculus [36] = assay: Compound tested for the effect on total white blood cell count and reported as percentage change from control on day 7 at 8.38 mg/kg (ip); assay type: functional
Summary of the method: as §1

L1210 [37] = assay: The effect of compound on mouse leukemia L1210 tumor (Intracerebrally implanted) after single dose injected intraperitoneally on day 1 […] at OD of 100 mg/kg; assay type: functional; conditions: route intraperitoneal
Mus musculus [38] = assay: Compound tested for the effect on total white blood cell count and reported as percentage change from control on day 5 at 8.38 mg/kg (ip); assay type: functional
Summary of the method: as §1

Mus musculus [39] = assay: Compound tested for the effect on total white blood cell count and reported as percentage change from control on day 3 at 8.38 mg/kg (ip); assay type: functional
Summary of the method: as §1

Mus musculus [40] = assay: Compound tested for the effect on total white blood cell count and reported as percentage change from control on day 3 at 37.5 mg/kg (ip); assay type: functional
Summary of the method: as §1

L1210 [41] = assay: Effect of compound on mouse leukemia L1210 tumor (Intraperitoneally implanted) after single dose injected intraperitoneally on day 1 recorded as animal weight difference of the treated and the control (T-C) at OD of 100 mg/kg; assay type: functional; conditions: route intraperitoneal
Summary of the method: as §2

Mus musculus [42] = assay: Compound tested for the effect on total white blood cell count and reported as percentage change from control on day 7 at 18.75 mg/kg (ip); assay type: functional
Summary of the method: as §1

Mus musculus [43] = assay: Compound tested for the effect on total white blood cell count and reported as percentage change from control on day 5 at 37.5 mg/kg (ip); assay type: functional
Summary of the method: as §1

Mus musculus [44] = assay: Compound tested for the effect on total white blood cell count and reported as percentage change from control on day 3 at 75 mg/kg (ip); assay type: functional
Summary of the method: as §1

Mus musculus [45] = assay: Compound tested for the effect on total white blood cell count and reported as percentage change from control on day 7 at 37.5 mg/kg (ip); assay type: functional
Summary of the method: as §1

O=C(O)/C=C\C(=O)O.O=NN(CCCl)C(=O)NC1CCN(Cc2ccccc2)CC1
T/C [1]: >353% | Survival (P388 [2]): 6 | Change (Mus musculus [3]): -67% | Change (Mus musculus [4]): -35% | Survival (L1210 [5]): 6 | Change (Mus musculus [6]): 12% | Optimal dose (L1210 [7]): 100 mg/kg | Optimal dose (P388 [8]): 100 mg/kg | Optimal dose (L1210 [9]): 100 mg/kg | Optimal dose (3EM 37 [10]): 100 mg/kg | T-C (P388 [11]): -4.5 g | Change (Mus musculus [12]): 1% | T/C (3EM 37 [13]): 242% | Survival (3EM 37 [14]): 10 | T-C (3EM 37 [15]): -1.2 g | Change (Mus musculus [16]): 3% | T/C (L1210 [17]; 100 mg/kg): 379% and 151% | Optimal dose [18]: 64 mg/kg | T-C [19]: -2.9 g | Change (Mus musculus [20]): 18% | Survival (L1210 [21]): 6 | Change (Mus musculus [22]): -22% | Change (Mus musculus [23]): 8% | T/C (P388 [24]): 361% | Change (Mus musculus [25]): -5% and 5% | Change (Mus musculus [26]): 14% and 7%

O=C(O)/C=C\C(=O)O.O=NN(CCCl)C(=O)NC1CCCN(Cc2ccccc2)C1 (stereo unspecified)
Survival (3EM 37 [27]): 10 | Change (Mus musculus [28]): 11% | Change (Mus musculus [29]): -5% | Survival (L1210 [5]): 6 | Optimal dose (L1210 [7]): 100 mg/kg | T/C [30]: 259% | Optimal dose (L1210 [31]): 100 mg/kg | Change (Mus musculus [32]): -45% | Optimal dose [33]: 64 mg/kg | Change (Mus musculus [34]): -26% | Optimal dose [35]: 100 mg/kg | Change (Mus musculus [36]): 23% | T/C (3EM 37 [13]): 223% | T/C (L1210 [37]): 192% | Change (Mus musculus [38]): 15% | T/C (L1210 [17]): 340% | Change (Mus musculus [39]): -19% | Change (Mus musculus [40]): -20% | T-C (L1210 [41]): -5 g | Change (Mus musculus [42]): 40% | T-C [19]: -3.7 g | Survival (L1210 [21]): 6 | Change (Mus musculus [43]): 16% | Change (Mus musculus [44]): -63% | Change (Mus musculus [45]): 60%
